Experimental data reported in ChEMBL document CHEMBL1671680, “Pradimicin S, a highly soluble nonpeptidic small-size carbohydrate-binding antibiotic, is an anti-HIV drug lead for both microbicidal and systemic use” (Antimicrob Agents Chemother, 2010).

Experiment: Chemical stability of the compound in 7mM sodium phosphate buffer after 4 days by HPLC at pH 4
Type: physicochemical
Conditions: pH 4, 96 h
Method in brief: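 1 mM compound held 4 days in PBS at 50°C, or in 7 mM sodium phosphate pH 4.0 at room temperature; then analysed by reverse-phase HPLC (phosphate/heptanesulfonate pH 3.2 buffer–acetonitrile gradient, 1 ml/min).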

Structure (SMILES): CN[C@@H]1[C@H](O[C@@H]2O[C@H](CO)[C@@H](O)[C@H](OS(=O)(=O)O)[C@H]2O)[C@@H](O)[C@H](O[C@H]2c3cc(C)c(C(=O)N[C@H](C)C(=O)O)c(O)c3-c3c(cc4c(c3O)C(=O)c3cc(OC)cc(O)c3C4=O)[C@@H]2O)O[C@@H]1C [PRADIMICIN S]
- Stability: Stable
